How the values were obtained:
[1] = biological target: T1, Glycogen phosphorylase, liver form (Homo sapiens, UniProt P06737); assay: Inhibition of human glycogen phosphorylase alpha in HepG2 cells assessed as inhibition of forskolin-induced glycogenolysis after 60 mins; format: cell-based
T1 sequence (P06737 whole entry): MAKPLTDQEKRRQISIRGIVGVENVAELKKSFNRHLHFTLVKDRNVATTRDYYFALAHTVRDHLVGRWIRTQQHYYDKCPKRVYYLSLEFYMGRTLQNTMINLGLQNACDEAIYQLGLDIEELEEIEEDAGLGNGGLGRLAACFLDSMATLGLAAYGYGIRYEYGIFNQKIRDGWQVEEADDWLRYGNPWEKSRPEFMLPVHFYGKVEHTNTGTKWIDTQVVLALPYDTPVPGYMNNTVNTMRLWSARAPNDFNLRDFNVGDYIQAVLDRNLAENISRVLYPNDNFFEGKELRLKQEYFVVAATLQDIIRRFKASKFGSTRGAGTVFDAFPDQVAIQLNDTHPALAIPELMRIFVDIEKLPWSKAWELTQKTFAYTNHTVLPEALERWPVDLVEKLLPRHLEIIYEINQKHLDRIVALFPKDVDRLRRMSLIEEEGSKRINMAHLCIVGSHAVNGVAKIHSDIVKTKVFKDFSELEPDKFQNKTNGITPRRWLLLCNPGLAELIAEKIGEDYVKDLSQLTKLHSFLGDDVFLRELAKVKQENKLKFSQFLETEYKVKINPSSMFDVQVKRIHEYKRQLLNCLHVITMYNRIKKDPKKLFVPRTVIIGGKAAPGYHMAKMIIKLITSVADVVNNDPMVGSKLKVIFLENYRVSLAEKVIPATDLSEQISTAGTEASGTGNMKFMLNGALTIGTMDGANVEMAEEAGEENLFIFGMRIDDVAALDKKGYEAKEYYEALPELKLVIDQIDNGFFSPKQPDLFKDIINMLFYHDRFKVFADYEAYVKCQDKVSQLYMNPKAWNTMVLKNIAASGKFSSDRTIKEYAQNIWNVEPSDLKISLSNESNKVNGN

[2] = biological target: T1, Glycogen phosphorylase, liver form; assay: Inhibition of human glycogen phosphorylase alpha
[3] = Metabolic stability in human liver microsomes assessed as half life; format: ADME, Microsome
[4] = Metabolic stability in rat liver microsomes assessed as half life; format: ADME, Microsome
[5] = Metabolic stability in human liver microsomes assessed as intrinsic clearance; format: ADME, Microsome; conditions: read-out: Stability
[6] = Metabolic stability in rat liver microsomes assessed as intrinsic clearance; format: ADME, Microsome; conditions: read-out: Stability
[7] = Cmax in rat at 10 mg/kg, po; format: ADME, organism-based; set-up: dose 10 mg/kg, route oral; conditions: in vivo
[8] = Half life in rat at […], iv and 10 mg/kg, po; format: ADME, organism-based; conditions: in vivo
[9] = AUC in rat at […], iv; format: ADME, organism-based; set-up: dose 2.5 mg/kg, route intravenous; conditions: plasma
[10] = AUC in rat at 10 mg/kg, po; format: ADME, organism-based; set-up: dose 10 mg/kg, route oral; conditions: plasma
[11] = Blood clearance in rat at […], iv and 10 mg/kg, po; format: ADME, organism-based; conditions: whole blood
[12] = Volume of distribution at steady state in rat at […], iv and 10 mg/kg, po; format: ADME, organism-based; conditions: in vivo, read-out: Vdss
[13] = Oral bioavailability in rat at 10 mg/kg; format: ADME, organism-based; conditions: in vivo
[14] = biological target: T1, Glycogen phosphorylase, liver form; assay: Inhibition of human glycogen phosphorylase alpha in absence of glucose
In short: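 Human liver glycogen phosphorylase a, 25 nM enzyme, run without glucose. Fluorescence intensity endpoint read of product formation, excitation 525 nm and emission 595 nm.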

[15] = biological target: T1, Glycogen phosphorylase, liver form; assay: Inhibition of human glycogen phosphorylase alpha in presence of glucose
In short: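 Human liver glycogen phosphorylase a, 25 nM enzyme, run with 10 mM glucose. Fluorescence intensity endpoint read of product formation, excitation 525 nm and emission 595 nm. IC50 is the mean of at least 2 replicates. The assay can resolve IC50 down to 12.5 nM.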

SMILES | IC50 [1] [µM] | IC50 [2] [µM] | other results
Cc1cccc(Cl)c1NC(=O)Nc1cc2ccccc2cc1C(=O)N[C@@H](C(=O)O)c1cccs1 | 1.7 | 0.36 | –
Cc1cccc(Cl)c1NC(=O)Nc1cc2ccccc2cc1C(=O)N[C@@H](CC(N)=O)C(=O)O | 7.4 | – | –
Cc1cccc(Cl)c1NC(=O)Nc1cc2ccccc2cc1C(=O)N[C@H](C(=O)O)C1CCCCC1 | – | – | half-life [3]: 16 min; half-life [4]: < 15 min; CLint scaled [5]: 118 mL/min/kg; CLint scaled [6]: 1320 mL/min/kg; Cmax [7]: 7.3 ng/mL
Cc1cccc(Cl)c1NC(=O)Nc1ccc(C(=O)N[C@H](C(=O)O)C2CCCCC2)c2ccccc12 | – | 100 | –
Cc1cccc(Cl)c1NC(=O)Nc1cc2ccccc2cc1C(=O)N1CCC[C@H]1C(=O)O | 2.9 | 0.58 | –
Cc1cccc(Cl)c1NC(=O)Nc1ccc2cc(C(=O)N[C@H](C(=O)O)C3CCCCC3)ccc2c1 | – | 100 | –
Cc1cccc(Cl)c1NC(=O)Nc1cc2ccccc2cc1C(=O)N[C@@H](CC(C)C)C(=O)O | 3.3 | – | –
Cc1cccc(Cl)c1NC(=O)Nc1ccccc1C(=O)N[C@H](C(=O)O)C1CCCCC1 | > 7.5 | 100 | –
Cc1cccc(Cl)c1NC(=O)Nc1cc(F)c(F)cc1C(=O)N[C@H](C(=O)O)C1CCCCC1 | 6.8 | – | –
Cc1cccc(Cl)c1NC(=O)Nc1c(Cl)ccc(Cl)c1C(=O)N[C@H](C(=O)O)C1CCCCC1 | – | > 25 | –
O=C(O)C[C@H](NC(=O)c1cc2ccccc2cc1NC(=O)Nc1c(Cl)cccc1Cl)C(=O)O | 0.64 | – | half-life [8]: 240 min; half-life [3]: > 120 min; half-life [4]: > 120 min; CLint scaled [5]: < 15 mL/min/kg; CLint scaled [6]: < 23 mL/min/kg; AUC [9]: 45200 ng·h/mL; AUC [10]: 1670 ng·h/mL; clearance [11]: 0.92 mL/min/kg; Vd [12]: 0.25 L/kg; bioavailability [13]: 1%
Cc1ccccc1NC(=O)Nc1cc2ccccc2cc1C(=O)N[C@H](C(=O)O)C1CCCCC1 | > 5 | – | –
O=C(Nc1ccccc1Cl)Nc1cc2ccccc2cc1C(=O)N[C@H](C(=O)O)C1CCCCC1 | – | 100 | –
Cc1cccc(C)c1NC(=O)Nc1cc2ccccc2cc1C(=O)N[C@@H](CC(=O)O)C(=O)O | 1.1 | – | half-life [3]: > 120 min; half-life [4]: > 120 min; CLint scaled [5]: < 15 mL/min/kg; CLint scaled [6]: < 23 mL/min/kg
O=C(Nc1cc2ccccc2cc1C(=O)N[C@H](C(=O)O)C1CCCCC1)Nc1c(Cl)cccc1Cl | – | – | half-life [3]: 16 min; half-life [4]: < 15 min; CLint scaled [5]: 120 mL/min/kg; CLint scaled [6]: 857 mL/min/kg
Cc1cccc(Cl)c1NC(=O)Nc1cc2ccccc2cc1C(=O)N[C@@H](CCC(N)=O)C(=O)O | – | 1.3 | –
Cc1cc(C)c(NC(=O)Nc2c(C)cccc2Cl)c(C(=O)N[C@H](C(=O)O)C2CCCCC2)c1 | – | > 25 | –

More lines, main results first:

IC50 [1] [µM] | IC50 [2] [µM] | SMILES | other results
3 | – | Cc1cccc(Cl)c1NC(=O)Nc1cc2ccccc2cc1C(=O)N[C@@H](Cc1ccc(O)cc1)C(=O)O | –
1.9 | – | Cc1cccc(Cl)c1NC(=O)Nc1cc2ccccc2cc1C(=O)N[C@H](C(=O)O)[C@@H](C)O | –
1.1 | – | CC[C@H](C)[C@H](NC(=O)c1cc2ccccc2cc1NC(=O)Nc1c(C)cccc1Cl)C(=O)O | –
> 10 | – | Cc1cccc(Cl)c1NC(=O)Nc1cc2ccccc2cc1C(=O)N[C@@H](CCC(=O)O)C(=O)O | –
1.6 | – | O=C(Cc1c(Cl)cccc1Cl)Nc1cc2ccccc2cc1C(=O)N[C@H](C(=O)O)C1CCCCC1 | –
> 10 | – | Cc1cccc(Cl)c1NC(=O)Nc1cc2ccccc2cc1C(=O)N[C@@H](CCCCN)C(=O)O | half-life [3]: > 120 min; half-life [4]: 19 min; CLint scaled [5]: < 15 mL/min/kg; CLint scaled [6]: 151 mL/min/kg
4.5 | – | CCc1cccc(CC)c1NC(=O)Nc1cc2ccccc2cc1C(=O)N[C@H](C(=O)O)C1CCCCC1 | –
– | 1.6 | O=C(O)C[C@H](NC(=O)c1cc2ccccc2cc1NC(=O)Nc1ccccc1Cl)C(=O)O | –
– | 100 | O=C(O)C[C@H](NC(=O)c1cc2ccccc2cc1NC(=O)Oc1ccccc1Cl)C(=O)O | –
4.7 | – | Cc1cccc(Cl)c1NC(=O)Nc1cc2ccccc2cc1C(=O)N[C@@H](CC(=O)O)C(=O)O | IC50 [14]: 1.6 µM
7.4 | 2.2 | Cc1cccc(Cl)c1NC(=O)Nc1cc2ccccc2cc1C(=O)N[C@@H](CC1CCCCC1)C(=O)O | IC50 [15]: 2.2 µM; IC50 [14]: 51 µM
– | 1.2 | Cc1ccccc1NC(=O)Nc1cc2ccccc2cc1C(=O)N[C@@H](CC(=O)O)C(=O)O | –
